# Assay outcomes (PubChem BioAssay)
# proCasp3 act – activators of human procaspase-3; recombinant procaspase-3 D3A, Ac-DEVD-pNA absorbance 405 nm; AID 463141; P42574; activation, % at 8.5 µM; 0.11% of 330,000 active;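 active = activation above the mean of all tested compounds plus 3 SD, cut at about 21% in these data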
#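 Assay system – Procaspase-3 D3A mutant · Benchmarks – DMSO low control, extra-enzyme high control · Technique – 405 nm absorbance of p-nitroaniline, reads at 0 and 120 min · Doses – 8.5 µM nominal · Measure – % activation between DMSO and enzyme-spiked controls · Also added – Ac-DEVD-pNA chromogenic peptide substrate · Schedule – 1 h compound preincubation, 2 h substrate hydrolysis at 25 °C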
# procasp7 counter – counter-screen: procaspase-7 (human) activation; P55210; recombinant procaspase-7, Ac-DEVD-pNA absorbance 405 nm; D23A/D198A/D206A triple mutant, cannot self-cleave; scale: DMSO 0, 5 µM enzyme 100; activation, % at 8.5 µM; 0.093% of 330,000 active;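 active = percent activation above the screen-wide mean plus 3 SD, cut at about 25% in these data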
# Target sequence (P55210 whole entry D23A/D198A/D206A): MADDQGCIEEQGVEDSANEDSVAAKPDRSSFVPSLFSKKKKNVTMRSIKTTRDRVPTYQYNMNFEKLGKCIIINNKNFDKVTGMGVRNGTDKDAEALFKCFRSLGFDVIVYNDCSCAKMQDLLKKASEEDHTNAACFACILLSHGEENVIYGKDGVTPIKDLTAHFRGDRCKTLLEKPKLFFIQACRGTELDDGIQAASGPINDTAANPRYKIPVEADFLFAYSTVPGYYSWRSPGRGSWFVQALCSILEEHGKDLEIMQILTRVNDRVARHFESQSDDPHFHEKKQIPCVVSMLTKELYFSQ
#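 Assay system: Uncleavable procaspase-7 mutant enzyme; Input: 2 µM procaspase-7 mutant as dispensed; Also added: DEVD-pNA substrate; Medium: Zinc-free HEPES pH 7.4 with 300 mM NaCl, 0.01% Triton X-100; Timing: 1 h compound preincubation, 2 h substrate cleavage, 25 °C; Measured by: Epi-absorbance of released pNA at 405 nm, two timepoints.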
# PP5 inh – blocks human protein phosphatase 5 activity. P53041. purified PP5c, OMFP substrate fluorescence. inhibition, % at 6.7 µM. 0.18% of 320,000 active. AID 1987;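 active = inhibition above the campaign's mean inhibition across all tested compounds plus 3 SD, cut at about 9.5% in these data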
# PP1 counter – counter-screen for PP5 inhibitors: inhibitors of human PP1-alpha | inhibition, % at 6.7 µM | P62136 | 0.9% of 320,000 active | purified PP1alpha, OMFP fluorescence;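 active = inhibition above the mean inhibition of all tested compounds plus 3 SD, computed separately for each screening campaign, cut at about 15% in these data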
# Hits are given with their value; - = inactive; . = no result shown. An excerpt weighted towards active compounds, which were near 1.2% of everything screened.
SMILES,proCasp3 act,procasp7 counter,PP5 inh,PP1 counter
CCN(CC)S(=O)(=O)c1ccc2c(c1)nc(CCC(=O)Nc1ccc3c(c1)OCO3)n2CC,-,-,-,15
COc1ccc(/C=N/NC(=O)c2nc(-c3ccccc3)n(-c3ccccc3)n2)cc1,-,-,-,-
O=C(C1=C(O)C(=O)N(CCCN2CCOCC2)C1c1ccc(Cl)cc1)c1cc2ccccc2o1 (stereo unspecified),-,-,-,16
CCc1ccc2nc(N(CCCN(C)C)C(=O)c3ccc(S(=O)(=O)N4CCc5ccccc5C4)cc3)sc2c1,-,-,-,17.2
CC(C)(C)OC(=O)COc1cc(OCC(=O)OC(C)(C)C)c2c(=O)cc(-c3ccccc3)oc2c1,-,-,-,16.6
O=C(C1=C(O)C(=O)N(CCN2CCOCC2)C1c1ccc(Cl)cc1)c1cc2ccccc2o1 (stereo unspecified),-,-,-,19
Cc1cc(C)c2c(N)c(C(=O)Nc3ccccc3Cl)sc2n1,-,-,-,17
CC(Nc1cccc2ccccc12)C(=O)N/N=C/c1ccc([N+](=O)[O-])cc1 (stereo unspecified),-,-,-,-
Cc1ccc(-c2ccc(/C=C3\C(=O)ON=C3c3ccccc3)o2)c([N+](=O)[O-])c1,-,-,-,17.0
COCCN(CCOC)S(=O)(=O)c1ccc(C(=O)Nc2nnc(C3CC3)o2)cc1,-,-,-,-
Cc1ccccc1Nc1nc(N)nc(CSc2nnnn2-c2ccccc2)n1,-,-,-,-
OC[C@@H]1[C@@H](c2ccccc2)C(c2cccc(Cl)c2)=NN1c1ccccc1,-,-,.,.
O=c1oc2cc(O)ccc2c2ccccc12,-,-,-,-
COc1ccccc1/C=C(/CC(=O)NCc1ccc(F)cc1)c1nc2ccccc2s1,-,-,-,15.5
CCOc1ccc(C2C(C(=O)c3ccc(C)o3)=C(O)C(=O)N2Cc2cccnc2)cc1 (stereo unspecified),-,-,-,15
Cc1ccc(-n2nc3ccc(N)cc3n2)cc1,-,-,-,-
COCc1c(C(=O)Nc2cccc(S(=O)(=O)N3CCCCC3)c2)oc2ccccc12,-,-,.,.
O=C(O)c1[nH]c2ccccc2c1C(c1cc(Cl)cc([N+](=O)[O-])c1O)c1c(C(=O)O)[nH]c2ccccc12,-,-,-,15
Cc1ccc(Nc2cc(C)c3ccc(O)cc3n2)cc1C,-,-,-,17.0
O=c1[nH]c(C2CCN(S(=O)(=O)/C=C/c3ccccc3)CC2)nc2c1nnn2Cc1ccccc1,-,-,-,15
Cc1ccc(C2=NN=C(NC(=O)CSc3nnc4c5ccccc5n(C)c4n3)SC2)cc1,-,-,-,21.8
Cc1ccc(NS(=O)(=O)c2ccc(C(=O)NCCCN3CCCC3=O)cc2)cc1,-,-,-,-
CCCOc1ccc(C2C(C(=O)c3ccc(C)o3)=C(O)C(=O)N2Cc2ccco2)cc1OCC (stereo unspecified),-,-,-,35
Cc1ccc(S(=O)(=O)N2CCC(c3nc4c(nnn4Cc4ccccc4)c(=O)[nH]3)CC2)cc1,-,-,-,16
CCOC(=O)C1CCN(C(=O)c2cc(S(=O)(=O)N3CCCCCC3)ccc2OC)CC1,-,-,-,-
SMILES,proCasp3 act,procasp7 counter,PP5 inh,PP1 counter
CCN(c1ccc(OC)cc1)S(=O)(=O)c1nnc(NC(=O)c2ccccc2Cl)s1,-,-,-,-
Cc1noc(C)c1COc1ccccc1C(=O)N(C)CC(=O)Nc1ccc(F)cc1,-,-,-,-
N#C/C(=C/c1cn(-c2ccccc2)nc1-c1cccc(S(=O)(=O)N2CCCC2)c1)C(=O)NCc1ccco1,-,-,-,16
O=C(COC(=O)/C=C/c1ccc(Cl)cc1)Nc1ccc2[nH]c(=O)[nH]c2c1,-,-,-,-
Cc1cc(C)c2nc(NNC(=O)c3ccc(S(=O)(=O)N4CCCCC4)cc3)sc2c1,-,-,-,15.8
COc1ccccc1[C@H]1C(c2cccc(Cl)c2)=NN(c2ccccc2)[C@@H]1CO,-,-,.,.
Cc1ccc(C)c(S(=O)(=O)N2CCN(C(=O)[C@H](Cc3ccccc3)NC(=O)c3ccco3)CC2)c1,-,-,.,.
COc1ccc(NC(=O)Nc2nnc(CC(=O)NCc3ccccc3)s2)cc1,-,-,-,16
C=CCn1c(C)cc(C(=O)CSc2nnc(NC(C)C)s2)c1C,-,-,-,-
Cc1ccc(C(=O)C2=C(O)C(=O)N(Cc3cccnc3)C2c2cccc([N+](=O)[O-])c2)o1 (stereo unspecified),-,-,-,-
